In brackets after ≈: the same amount, converted by molar mass.
System: Mycobacterium tuberculosis
Assay: Antitubercular activity against Mycobacterium tuberculosis H37Rv ATCC 27294 by microplate alamar blue assay
Assay type: functional
In short: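 Resazurin-based (Alamar Blue) colorimetric redox indicator used to assess growth of M. tuberculosis H37Rv. MIC (µg/mL) is taken as the lowest drug concentration that prevents a colour change from blue (no growth) to pink (growth).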

Structure (SMILES) | MIC
Cc1c(C(=O)N/N=C/c2ccccc2)nnn1Nc1ccccc1 | > 100 mg/L
Cc1c(C(=O)N/N=C/c2ccc([N+](=O)[O-])o2)nnn1Nc1ccccc1 | 2.5 mg/L (≈ 7.04 µM)
CC[C@@H](CO)NCCN[C@@H](CC)CO [ETHAMBUTOL] | 2 mg/L (≈ 9.79 µM)
CC(C)CCOc1ccc(NC(=S)Nc2ccc(OCCC(C)C)cc2)cc1 [TIOCARLIDE] | 2.5 mg/L (≈ 6.24 µM)
Cc1c(C(=O)N/N=C/c2ccco2)nnn1Nc1ccccc1 | 5 mg/L (≈ 16.1 µM)
Cc1c(C(=O)N/N=C/c2ccco2)nnn1Nc1ccc(F)cc1 | 12.5 mg/L (≈ 38.1 µM)
Cc1c(C(=O)N/N=C/c2ccc(Br)s2)nnn1Nc1ccc(Cl)cc1 | > 100 mg/L
Cc1c(C(=O)N/N=C/c2ccccc2)nnn1Nc1ccc(F)cc1 | > 100 mg/L
Cc1c(C(=O)N/N=C/c2ccco2)nnn1Nc1ccc(Cl)cc1 | 12.5 mg/L (≈ 36.3 µM)
Cc1c(C(=O)N/N=C/c2ccccc2)nnn1Nc1ccc(Cl)cc1 | > 100 mg/L
Cc1c(C(=O)N/N=C/c2ccc([N+](=O)[O-])o2)nnn1Nc1ccc(F)cc1 | 5 mg/L (≈ 13.4 µM)
Cc1c(C(=O)N/N=C/c2ccccc2)nnn1Nc1ccc(Br)cc1 | > 100 mg/L
Cc1c(C(=O)N/N=C/c2ccc(Br)s2)nnn1Nc1ccc(F)cc1 | > 100 mg/L
Cc1c(C(=O)N/N=C/c2ccc([N+](=O)[O-])o2)nnn1Nc1ccc(Br)cc1 | 6.25 mg/L (≈ 14.4 µM)
Cc1c(C(=O)N/N=C/c2ccc(Br)s2)nnn1Nc1ccccc1 | 12.5 mg/L (≈ 30.8 µM)
Cc1c(C(=O)N/N=C/c2ccc([N+](=O)[O-])o2)nnn1Nc1ccc(Cl)cc1 | 5 mg/L (≈ 12.8 µM)
Cc1c(C(=O)N/N=C/c2ccco2)nnn1Nc1ccc(Br)cc1 | 25.5 mg/L (≈ 65.5 µM)
Cc1c(C(=O)N/N=C/c2ccc(Br)s2)nnn1Nc1ccc(Br)cc1 | > 100 mg/L
